This passage reports Activity results from ChEMBL document CHEMBL5236592, “Induction of Ferroptosis in Glioblastoma and Ovarian Cancers by a New Pyrrole Tubulin Assembly Inhibitor” (J Med Chem, 2022).

The structures appear in SMILES notation. Calls of active or inactive are those of the source. No cut-off for these calls is given here.

One series has as its system T-cell line. Briefly: Cytotoxicity against human primary T-lymphocytes assessed as reduction in cell viability at 0.1 uM incubated for 48 to 72 hrs by Annexin V- APC/PI staining based flow cytometry analysis. Conditions: time 48-72 hrs. The format is toxicity. A digest of the protocol: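 T lymphocytes negatively selected from healthy-donor PBMCs isolated by density gradient. Cultured at 1.5 × 10^6/mL with 0.1, 1.0 or 2.5 μM compound, DMSO vehicle or untreated, for 48 or 72 h. Stained with annexin V-APC and propidium iodide; early and late apoptotic fractions counted by flow cytometry.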

Series [1] deals with Mus musculus. Briefly: Upregulation of ENDOG mRNA expression in tumor of BALB/C nu/nu mouse xenografted with human U-87 MG cells at 25 mg/kg, ip administered every 2 days for 40 days by qPCR analysis. The format is functional, organism-based. The following applies: time 40.0 day. A digest of the protocol: (§1)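 Female BALB/c nu/nu mice bearing sc U-87 MG or SKOV-3 xenografts were dosed ip at 25 mg/kg (100 μL) every 2 days, or given saline, and tumors were taken at day 40. RNA was extracted from about 20 mg of tissue. qPCR ran 40 cycles (95 °C 15 min; 94 °C 20 s; 60 °C 34 s) on a 69-gene panel. Fold change was by 2^–ΔΔCt, with ≥1.5 counted as increased.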

Series [2] concerns Mus musculus. Briefly: Upregulation of Cisd1 mRNA expression in tumor of BALB/C nu/nu mouse xenografted with human SK-OV-3 cells at 25 mg/kg, ip administered every 2 days for 40 days by qPCR analysis. In kind it is functional, organism-based. Conditions: time 40.0 day. In a few lines: as §1
A general note: A xenograft is tissue or cells of one species grown in another, often human tumour cells in immunodeficient mice.

The test system of series [3] is U-87MG ATCC. Put plainly: Induction of ferroptosis-mediated antitumor activity against human U-87 MG cells xenografted in BALB/C nu/nu mouse assessed as increase in Fe2+ level in tumor at 25 mg/kg, ip administered every 2 days for 40 days. The format is functional, organism-based. Conditions: time 40.0 day. A digest of the protocol:
(§2)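 U-87 MG or SKOV-3 sc xenografts (1 × 10^8 cells/mL) in female BALB/c nu/nu mice, 4 per group. Given 25 mg/kg ip in 100 μL every 2 days, or saline. Tumors harvested on day 40 and assayed for LPO, MDA, lactic acid, total glutathione (GSH + GSSG), ATP and Fe2+.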

Series [4] has as its system Mus musculus. Briefly: Upregulation of Acsl4 mRNA expression in tumor of BALB/C nu/nu mouse xenografted with human U-87 MG cells at 25 mg/kg, ip administered every 2 days for 40 days by qPCR analysis. In kind it is functional, organism-based. Conditions: time 40.0 day. In a few lines: as §1
The test system of series [5] is Mus musculus. Briefly: Upregulation of Akr1c1 mRNA expression in tumor of BALB/C nu/nu mouse xenografted with human SK-OV-3 cells at 25 mg/kg, ip administered every 2 days for 40 days by qPCR analysis. In kind it is functional, organism-based. Conditions: time 40.0 day. A digest of the protocol:
as §1

For series [6], the system named is Mus musculus. Put plainly: Upregulation of Akr1c3 mRNA expression in tumor of BALB/C nu/nu mouse xenografted with human U-87 MG cells at 25 mg/kg, ip administered every 2 days for 40 days by qPCR analysis. In kind it is functional, organism-based. Conditions: time 40.0 day. In a few lines:
as §1

Series [7] deals with Mus musculus. Put plainly: Upregulation of Gls2 mRNA expression in tumor of BALB/C nu/nu mouse xenografted with human SK-OV-3 cells at 25 mg/kg, ip administered every 2 days for 40 days by qPCR analysis. The following applies: time 40.0 day. In kind it is functional, organism-based. A digest of the protocol: as §1
Series [8] deals with U-87MG ATCC. Put plainly: Induction of ferroptosis-mediated antitumor activity against human U-87 MG cells xenografted in BALB/C nu/nu mouse assessed as increase in malondialdehyde level in tumor at 25 mg/kg, ip administered every 2 days for 40 days by biochemical analysis. In kind it is functional, organism-based. Conditions: time 40.0 day. A digest of the protocol:
as §2

Series [9] has as its system Mus musculus. Briefly: Upregulation of Hspb1 mRNA expression in tumor of BALB/C nu/nu mouse xenografted with human SK-OV-3 cells at 25 mg/kg, ip administered every 2 days for 40 days by qPCR analysis. Conditions: time 40.0 day. In kind it is functional, organism-based. A digest of the protocol: (§3)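 Female BALB/c nu/nu mice, 10 weeks old, 4 per group. Inoculated s.c. with 1 × 10^8 cells/mL of log-phase U-87 MG or SKOV-3 cells. Dosed i.p. with 100 μL at 25 mg/kg every 2 days; controls got 100 μL saline. Tumors harvested on day 40. RNA extracted from about 20 mg of tissue. qPCR panel of 69 genes, 40 cycles (94 °C 20 s, 60 °C 34 s). Analysed by 2–ΔΔCt; fold ≥1.5 taken as increased.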

The test system of series [10] is Mus musculus. Put plainly: Upregulation of Hspb5 mRNA expression in tumor of BALB/C nu/nu mouse xenografted with human U-87 MG cells at 25 mg/kg, ip administered every 2 days for 40 days by qPCR analysis. The following applies: time 40.0 day. The format is functional, organism-based. A digest of the protocol:
as §3

Series [11] relates to U-87MG ATCC. Put plainly: Induction of ferroptosis-mediated antitumor activity against human U-87 MG cells xenografted in BALB/C nu/nu mouse assessed as reduction in ATP level in tumor at 25 mg/kg, ip administered every 2 days for 40 days by biochemical analysis. The format is functional, organism-based. The following applies: time 40.0 day. In a few lines: as §2
Series [12] has as its system Mus musculus. Briefly: Upregulation of Ptgs2 mRNA expression in tumor of BALB/C nu/nu mouse xenografted with human U-87 MG cells at 25 mg/kg, ip administered every 2 days for 40 days by qPCR analysis. The format is functional, organism-based. The following applies: time 40.0 day. In a few lines:
as §3

The test system of series [13] is Mus musculus. Briefly: Upregulation of TFRC mRNA expression in tumor of BALB/C nu/nu mouse xenografted with human U-87 MG cells at 25 mg/kg, ip administered every 2 days for 40 days by qPCR analysis. In kind it is functional, organism-based. Conditions: time 40.0 day. In a few lines:
as §3

For series [14], the system named is Mus musculus. Put plainly: Upregulation of TFRC mRNA expression in tumor of BALB/C nu/nu mouse xenografted with human SK-OV-3 cells at 25 mg/kg, ip administered every 2 days for 40 days by qPCR analysis. In kind it is functional, organism-based. The following applies: time 40.0 day. A digest of the protocol:
as §3

For series [15], the system named is Mus musculus. Briefly: Upregulation of Cars mRNA expression in tumor of BALB/C nu/nu mouse xenografted with human U-87 MG cells at 25 mg/kg, ip administered every 2 days for 40 days by qPCR analysis. In kind it is functional, organism-based. Conditions: time 40.0 day. A digest of the protocol:
as §1

In series [16] the test system is Mus musculus. Put plainly: Upregulation of Clsd1 mRNA expression in tumor of BALB/C nu/nu mouse xenografted with human U-87 MG cells at 25 mg/kg, ip administered every 2 days for 40 days by qPCR analysis. In kind it is functional, organism-based. Conditions: time 40.0 day. A digest of the protocol: as §1
The test system of series [17] is Mus musculus. Put plainly: Upregulation of FTH1 mRNA expression in tumor of BALB/C nu/nu mouse xenografted with human SK-OV-3 cells at 25 mg/kg, ip administered every 2 days for 40 days by qPCR analysis. In kind it is functional, organism-based. The following applies: time 40.0 day. A digest of the protocol:
as §1

Series [18] concerns Mus musculus. Briefly: Upregulation of Sat1 mRNA expression in tumor of BALB/C nu/nu mouse xenografted with human U-87 MG cells at 25 mg/kg, ip administered every 2 days for 40 days by qPCR analysis. In kind it is functional, organism-based. Conditions: time 40.0 day. In a few lines: as §3
For another series, the system named is SK-OV-3. Put plainly: Induction of ferroptosis-mediated antitumor activity against human SK-OV-3 cells xenografted in BALB/C nu/nu mouse assessed as increase in […] level in tumor at 25 mg/kg, ip administered every 2 days for 40 days by biochemical analysis. The format is functional, organism-based. Conditions: time 40.0 day. A digest of the protocol: as §2

The test system of series [19] is Mus musculus. Put plainly: Upregulation of Cbs mRNA expression in tumor of BALB/C nu/nu mouse xenografted with human SK-OV-3 cells at 25 mg/kg, ip administered every 2 days for 40 days by qPCR analysis. The following applies: time 40.0 day. In kind it is functional, organism-based. A digest of the protocol: as §1
The subject of series [20] is Mus musculus. Put plainly: Upregulation of Gls2 mRNA expression in tumor of BALB/C nu/nu mouse xenografted with human U-87 MG cells at 25 mg/kg, ip administered every 2 days for 40 days by qPCR analysis. The format is functional, organism-based. Conditions: time 40.0 day. A digest of the protocol: as §3

As for `COc1cc(C(=O)c2cn(-c3ncccn3)cc2-c2ccco2)cc(OC)c1OC`, the Activity result in the series with T-cell line is recorded as “Non-Toxic”. Moreover, the outcome in the series on Mus musculus [1], in the series with Mus musculus [2], with U-87MG ATCC [3], in the series with Mus musculus [4], in the series with Mus musculus [5] and in the series with Mus musculus [6] was Active. In addition, the result with Mus musculus [7], in the series on U-87MG ATCC [8], in the series on Mus musculus [9], in the series with Mus musculus [10], in the series on U-87MG ATCC [11] and in the series with Mus musculus [12] was Active. The result in the series with Mus musculus [13], in the series with Mus musculus [14], with Mus musculus [15], in the series with Mus musculus [16], in the series with Mus musculus [17] and with Mus musculus [18] was Active. The result in the series with SK-OV-3, with Mus musculus [19] and with Mus musculus [20] was Active.
